These results are taken from ChEMBL document CHEMBL4130614, “Synthesis and Bioactivity of Reduced Chalcones Containing Sulfonamide Side Chains” (J Nat Prod, 2018).

The structures appear in SMILES notation.

Test [1] has as its system Mycobacterium tuberculosis. The test can be described thus: Antibacterial activity against Mycobacterium tuberculosis H37Rv ATCC 25618 assessed as growth inhibition at 10 uM measured at 24 hrs interval by BACTEC radiometric method relative to control. Format: functional. The conditions noted are these: for inhibition of growth at 10 µM: Mycobacterium tuberculosis, H37Rv ATCC 25618, 24 h, read-out: GI. Summed up: (§1)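 H37Rv grown in 7H9 with ADC to about 0.16 A600 (one McFarland), inoculated into BACTEC vials and incubated at 37 °C to GI 500 (±50). This primary culture was then dosed with filter-sterilised compound at 10 μM in DMSO (final DMSO 2.5%) and held at 37 °C. Growth was read every 24 h as radiometric CO₂ growth index against controls.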

The subject of test [2] is Mycobacterium tuberculosis. The test can be described thus: Antibacterial activity against Mycobacterium tuberculosis H37Rv ATCC 25618 measured at 24 hrs interval by BACTEC radiometric method. Format: functional. Summed up:
as §1

The next test relates to Plasmodium falciparum. Description: Antiplasmodial activity against chloroquine-sensitive Plasmodium falciparum NF54 by lactate dehydrogenase assay. Format: functional, organism-based. The method, boiled down: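 Asexual erythrocyte-stage P. falciparum kept in continuous in vitro culture (modified Trager–Jensen). Activity quantified by parasite lactate dehydrogenase assay (modified Makler method). Triplicate wells, on one or two separate occasions. IC50 from full dose–response curves by nonlinear curve fitting. Chloroquine run as internal standard to monitor conditions.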

The mark [3] stands for this setting: Mycobacterium tuberculosis, H37Rv ATCC 25618, 24 h, read-out: MIC99.

Broadly, the MIC99 is an inhibitory concentration at the 99% level, which refers to growth in some studies and to a panel of isolates in others. In the case of `NS(=O)(=O)c1ccc(NCc2cc(CCCc3ccccc3)cc(CNc3ccc(S(N)(=O)=O)cc3)c2O)cc1`, in test [1], the inhibition of growth at 10 µM came to 0%. For the same compound, the MIC99 in test [2] (setting [3]) is over 10 µM.
The term IC50 denotes the point on the concentration scale where inhibition reaches its midpoint. Consider `Nc1ccc(S(N)(=O)=O)cc1` [SULFANILAMIDE], for which, in test [1], the inhibition of growth at 10 µM worked out at 0%. The MIC99 in test [2] (setting [3]) is over 10 µM. In addition, the half-inhibitory concentration (IC50) entry with Plasmodium falciparum is “Not Active”.
As for `CN(C)Cc1cc(CCCc2ccccc2)cc(CN(C)C)c1O`, the inhibition of growth at 10 µM in test [1] stood at 42%. The MIC99 in test [2] (setting [3]) is over 10 µM.
For the compound `Oc1ccc(CCCc2ccccc2)cc1`, the inhibition of growth at 10 µM in test [1] is 96%. The MIC99 in test [2] (setting [3]) is over 10 µM.
In the case of `CN(C)Cc1ccc(CCCc2ccccc2)cc1O`, in test [1], the “growth inhibition (GI)” value is reported as 74%. Also, the MIC99 in test [2] (setting [3]) was over 10 µM.
For the compound `CN(C)Cc1ccc(CCCc2ccccc2)cc1O.Cl`, the “growth inhibition (GI)” value in test [1] is 36%. In test [2], this compound gave an MIC99 of over 10 µM.
Consider `Oc1cccc(CCCc2ccccc2)c1`, for which the inhibition of growth at 10 µM in test [1] came to 94%. In addition, in test [2] (setting [3]), the MIC99 is over 10 µM. Further, the IC50 result in the test on Plasmodium falciparum was “Not Active”.
With `C[C@H]1[C@H](OC(=O)CCC(=O)O)O[C@@H]2O[C@@]3(C)CC[C@H]4[C@H](C)CC[C@@H]1[C@@]24OO3` [ARTESUNATE], the IC50 in the test on Plasmodium falciparum (Plasmodium falciparum, NF54, read-out: IC50) was under 5.2 µM.
Turning to `Cc1cc(NS(=O)(=O)c2ccc(N)cc2)no1` [SULFAMETHOXAZOLE], in the test on Plasmodium falciparum, the half-maximal inhibitory concentration (IC50) entry is given as “Not Active”.
As to `CN(C)Cc1cc(CCCc2ccccc2)cc(CN(C)C)c1O.Cl.Cl`, the “growth inhibition (GI)” value in test [1] is given as 33%. For the same compound, in test [2], the MIC99 is over 10 µM.
For `NS(=O)(=O)c1ccc(NCc2ccc(CCCc3ccccc3)cc2O)cc1`, the inhibition of growth at 10 µM in test [1] worked out at 14%. Moreover, the MIC99 in test [2] (setting [3]) was over 10 µM. Also, the IC50 entry in the test with Plasmodium falciparum is “Not Active”.
As to `COc1ncnc(NS(=O)(=O)c2ccc(N)cc2)c1OC` [SULFADOXINE], in the test on Plasmodium falciparum, the concentration for half-maximal inhibition (IC50) result was “Not Active”.
